For series [1] the following is noted: patients undergoing dialysis compared with healthy participants; cited from earlier work.
The nature of series [2]: Linear regression of log-transformed PK parameters versus eGFR or CrCL. Format: in vivo, human. The note with it: for increase in overall exposure: regression analysis.
Series [3] is classed as in vivo, human. The note with it: for AUC / AUC(0-t) / AUC(0-inf) / Cmax / Tmax / half-life: human, plasma, po, 60 mg; for AUC: AUC96, single oral 60 mg; for AUC / AUC(0-t) / AUC(0-inf) / Cmax / %Urt (percentage dose recovered in urine) / CLT/F (apparent total body clearance): adjusted geometric mean (%CV); for AUC(0-t): AUCt; for AUC(0-t) / AUC(0-inf) / Cmax / Tmax / half-life / %Urt (percentage dose recovered in urine) / CLT/F (apparent total body clearance): single oral 60 mg; for Cmax: n = 8; for Tmax: median (minimum–maximum); for half-life: T½ (terminal plasma half-life), mean (SD). In outline:
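There were three eGFR-defined groups (MDRD; n = 8 each, matched by age, weight and sex). Each participant received one oral 60 mg dose after a standard meal, with serial plasma and urine collection. Plasma concentrations were measured by validated LC-MS/MS. Urine recovery was the sum of concentration × urine volume per collection interval, expressed as % of dose. CLT/F came from plasma concentration-time data. Values are adjusted geometric mean (%CV).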

The nature of series [4]: Safety and tolerability. The note with it: for Any AE / Headache / Somnolence: single oral 60 mg. Type of series: in vivo, human.
For series [5], the system named is aPTT. Nature of the series: Activated partial thromboplastin time. Particulars: for aPTT percentage change from baseline at mean peak: single oral 60 mg. Type of series: in vivo, human. In outline:
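Participants (n = 8 per group) were grouped by eGFR (MDRD formula): normal ≥ 90, moderate ≥ 30 to ≤ 59, or severe < 30 mL/min/1.73 m2 (not on dialysis). They were matched by age, body weight and sex. Each received a single oral dose of test compound after a standard meal. aPTT was an exploratory PD biomarker, measured by a validated central-laboratory assay. Baseline was predose Day 1.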

Series [6] in a line: Milvexian plasma protein binding by LC-MS/MS. Type of series: in vitro ADME, human. The note with it: adjusted geometric mean (%CV); for fraction unbound: human, plasma, %fu (fraction of unbound drug). In outline:
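The severe group had eGFR < 30 mL/min/1.73 m2 (MDRD) and no dialysis, and received a single oral 60 mg dose after a standard meal. A designated protein-binding blood sample was analysed for […] test compound by validated LC-MS/MS. Results were reported as adjusted geometric mean (%CV).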

The conditions of series [7]: previous first-in-human study; cited from earlier work.
The conditions of series [8]: patients with severe renal impairment (CrCL of 15 mL/min) compared with healthy participants; cited from earlier work.
Setting [9] is: CrCL 30 vs CrCL 90 mL/min, CrCL-based regression.
Where [10] appears, read: eGFR 15 vs eGFR 90 mL/min/1.73 m^2, eGFR-based regression.
Where [11] appears, read: eGFR 30 vs eGFR 90 mL/min/1.73 m^2, eGFR-based regression.
Where [12] appears, read: single dose 60 mg, all 24 participants.
The mark [13] stands for this setting: moderate renal impairment, n = 8.

These results are taken from PMC9553801 (Clinical Pharmacokinetics, 2022).

Values joined by “and” are separate entries in the source; they are usually repeats but may differ in a detail not shown here. Equal entries are not always repeated. Where two headings read alike, the source gives them in different places.

As for `O=C(NC[C@H]1CN(c2ccc(N3CCOCC3=O)cc2)C(=O)O1)c1ccc(Cl)s1` [rivaroxaban], in series [1], the increase in exposure is 56%.

As for `C[C@@H]1CCC[C@H](n2cnc(-c3cc(Cl)ccc3-n3cc(Cl)nn3)cc2=O)c2cc(ccn2)-c2c(cnn2C(F)F)NC1=O` [milvexian, Milvexian], the “increase in AUCt” value in series [2] (CrCL 15 vs CrCL 90 mL/min, CrCL-based regression) worked out at 49%; in series [2] (setting [9]) it was 38%; in series [2] (setting [10]), 50%; in series [2] (setting [11]), 39%. Also, the “increase in AUC∞” value in series [2] (setting [9]) is 40%; in series [2] (setting [10]) it was 54%; in series [2] (setting [11]), 41%. Also, the “increase in overall exposure” value in series [2] (moderate renal impairment group) was “approximately 40%”; in series [2] (severe renal impairment group), about 50%. Moreover, the values for the area under the curve (AUC) in series [3] (moderate renal impairment), in series [3] (normal renal function) and in series [3] (severe renal impairment) were 5020 ng·h/mL, 3880 ng·h/mL and 7170 ng·h/mL, respectively. Further, the area under the curve AUC(0-t) (as a rule, exposure summed from dosing to a finite time, without extrapolation to infinity) in series [3] (moderate renal impairment) was determined as 5000 ng·h/mL; in series [3] (normal renal function) it was 3860 ng·h/mL; in series [3] (severe renal impairment), 7090 ng·h/mL. In addition, the figures for the area under the curve AUC(0-inf) in series [3] (moderate renal impairment), in series [3] (normal renal function) and in series [3] (severe renal impairment) were 5150 ng·h/mL, 3920 ng·h/mL and 7410 ng·h/mL, respectively. Further, the Cmax (in general, the peak of the concentration-time curve) in series [3] (moderate renal impairment (eGFR ≥ 30 to ≤ 59)) is 406 ng/mL; in series [3] (normal renal function (eGFR ≥ 90)), 462 ng/mL; in series [3] (severe renal impairment (eGFR < 30)), 462 ng/mL. In addition, the Tmax (commonly the time from dosing to the highest level) in series [3] (moderate renal impairment) is 4.75 h; in series [3] (normal renal function), 4.5 h; in series [3] (severe renal impairment), 5 h. The half-life (in general, the time in which the quantity being followed falls by half) in series [3] (moderate renal impairment) was 18 h; in series [3] (normal renal function), 13.8 h; in series [3] (severe renal impairment), 17.7 h. The “%Urt (percentage dose recovered in urine)” value is 7.64 (33) % in series [3] (moderate renal impairment), 10.5 (45) % in series [3] (normal renal function) and 3.14 (75) % in series [3] (severe renal impairment). Further, the “CLT/F (apparent total body clearance)” value in series [3] (moderate renal impairment) was 11.6 L/h and 11.6 (32) L/h; in series [3] (normal renal function), 15.3 L/h and 15.3 (36) L/h; in series [3] (severe renal impairment), 8.10 L/h and 8.10 (37) L/h. The participants reporting headache in series [4] (setting [12]) was found to be 8.3%. Also, the “participants reporting one AE” value in series [4] (setting [12]) is listed as 12.5%. In series [4] (setting [12]), the participants reporting somnolence is 4.2%. Besides, the bleeding events result in series [4] (single dose 60 mg, all renal function groups) was “No bleeding events were reported”. The “Any AE” value is given as 1 (12.5) n (%) in series [4] (setting [13]); 1 (12.5) n (%) in series [4] (normal renal function, n = 8); 1 (12.5) n (%) in series [4] (severe renal impairment, n = 8); 3 (12.5) n (%) in series [4] (total, N = 24). Besides, the Headache in series [4] (setting [13]) was 1 (12.5) n (%); in series [4] (normal renal function, n = 8), 0 n (%); in series [4] (severe renal impairment, n = 8), 1 (12.5) n (%); in series [4] (total, N = 24) it was 2 (8.3) n (%). The Somnolence in series [4] (setting [13]) is 0 n (%); in series [4] (normal renal function, n = 8) it was 1 (12.5) n (%); in series [4] (severe renal impairment, n = 8), 0 n (%); in series [4] (total, N = 24), 1 (4.2) n (%). In addition, the “aPTT percentage change from baseline at mean peak” value in series [5] (moderate renal impairment, 5 h postdose) came out at 97%; in series [5] (normal renal function, 5 h postdose) it was 127%; in series [5] (severe renal impairment, 6 h postdose), 100%. In series [5] (single oral dose, all renal function groups), the “effect on aPTT” value is listed as “concentration-dependent prolongation of aPTT”. Moreover, the free fraction (fraction unbound) (in general, free concentration divided by total concentration) in series [6] (moderate renal impairment) is 0.0881; in series [6] (normal renal function) it was 0.0885; in series [6] (severe renal impairment) it was 0.084. The “%Protein binding” value in series [6] (severe renal impairment) is listed as 91.5 (1) %. Further, in series [7], the renal excretion result is reported as “below 20%”.

In the case of `COc1ccc(-n2nc(C(N)=O)c3c2C(=O)N(c2ccc(N4CCCCC4=O)cc2)CC3)cc1` [apixaban], the increase in exposure in series [8] is 44%.
